This is an account of results in ChEMBL document CHEMBL3351998, “Discovery of potent and specific dihydroisoxazole inhibitors of human transglutaminase 2” (J Med Chem, 2014).

Bounds are passed on as bounds.

In data set [1] the target is T1, Protein-glutamine gamma-glutamyltransferase (Homo sapiens) (UniProt P21980).
T1 sequence (whole entry): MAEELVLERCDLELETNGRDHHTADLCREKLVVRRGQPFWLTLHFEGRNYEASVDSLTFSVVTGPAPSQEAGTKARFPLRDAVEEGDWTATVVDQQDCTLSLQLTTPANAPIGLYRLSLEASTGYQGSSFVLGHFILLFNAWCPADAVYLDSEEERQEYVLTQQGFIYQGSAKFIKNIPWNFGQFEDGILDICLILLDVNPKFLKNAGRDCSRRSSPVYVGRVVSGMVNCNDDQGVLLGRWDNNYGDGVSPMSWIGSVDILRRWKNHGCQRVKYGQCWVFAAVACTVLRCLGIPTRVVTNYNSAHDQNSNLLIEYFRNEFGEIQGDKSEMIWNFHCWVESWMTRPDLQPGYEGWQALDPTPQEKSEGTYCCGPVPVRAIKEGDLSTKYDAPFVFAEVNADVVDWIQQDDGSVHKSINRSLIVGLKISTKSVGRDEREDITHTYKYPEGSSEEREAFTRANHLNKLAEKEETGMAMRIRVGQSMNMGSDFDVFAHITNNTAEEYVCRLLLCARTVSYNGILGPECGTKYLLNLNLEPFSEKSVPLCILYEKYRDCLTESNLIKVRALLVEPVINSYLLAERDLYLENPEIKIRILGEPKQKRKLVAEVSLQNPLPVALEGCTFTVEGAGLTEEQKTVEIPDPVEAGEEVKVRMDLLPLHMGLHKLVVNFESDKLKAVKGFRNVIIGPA
Put plainly: Inhibition of human transglutaminase 2 using ((benzyloxy)carbony l)-L-glutaminylglycine peptide substrate assessed as Kinh/Ki ratio by GDH coupled assay. An outline of the steps:
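Human TG2 (V224G variant) or codon-optimized murine TG2, E. coli-expressed, final ~0.34 and 0.22 μM respectively. Buffer: 200 mM MOPS pH 7.2, 5 mM CaCl2, 10 mM α-ketoglutarate, 300 μM NADH, 36 U/mL bovine GDH. Z-Gln-Gly at 10/20 mM. Inhibitors typically at 100/33.3/11.1/3.7 μM, 1% DMSO, added after ≥5 min pre-equilibration. A340 progress curves fitted to exponential decay; kinh/Ki from irreversible inhibition model.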

In data set [2] the target is T2, Protein-glutamine gamma-glutamyltransferase E (Homo sapiens) (UniProt Q08188).
T2 sequence (whole entry): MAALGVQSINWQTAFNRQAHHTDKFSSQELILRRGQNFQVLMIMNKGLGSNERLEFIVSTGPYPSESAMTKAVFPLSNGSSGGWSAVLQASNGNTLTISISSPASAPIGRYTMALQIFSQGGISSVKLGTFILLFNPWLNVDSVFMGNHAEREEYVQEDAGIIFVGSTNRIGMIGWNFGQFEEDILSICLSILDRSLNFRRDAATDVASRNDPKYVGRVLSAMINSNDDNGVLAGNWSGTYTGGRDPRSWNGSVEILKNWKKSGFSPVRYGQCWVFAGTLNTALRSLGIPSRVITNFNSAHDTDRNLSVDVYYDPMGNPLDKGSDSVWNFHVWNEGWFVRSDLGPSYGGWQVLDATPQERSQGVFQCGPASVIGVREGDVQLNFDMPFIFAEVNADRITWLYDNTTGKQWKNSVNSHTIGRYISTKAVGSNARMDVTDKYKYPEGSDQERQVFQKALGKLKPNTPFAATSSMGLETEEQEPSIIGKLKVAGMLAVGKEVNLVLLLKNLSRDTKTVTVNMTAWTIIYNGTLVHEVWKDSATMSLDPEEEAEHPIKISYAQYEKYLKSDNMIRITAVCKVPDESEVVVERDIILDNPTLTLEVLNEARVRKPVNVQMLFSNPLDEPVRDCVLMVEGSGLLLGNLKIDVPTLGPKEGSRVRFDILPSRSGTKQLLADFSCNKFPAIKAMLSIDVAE
The data set is described as follows: Inhibition of human transglutaminase 3 using ((benzyloxy)carbonyl)-L-glutaminyl-L-serine peptide substrate assessed as Kinh/Ki ratio by GDH coupled assay. In short, it runs like this: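 His-tagged human TG3 activated by cathepsin L (1 μg per 25 μg TG3, MES pH 6.0, 30 min), then quenched with 50 μM E64 for 10 min. Final TG3 ~0.43 μM in 200 mM MOPS pH 7.2, 5 mM CaCl2, 10 mM α-ketoglutarate, 300 μM NADH, 36 U/mL GDH. Z-Gln-Ser at 20/40 mM. Enzyme pre-equilibrated 30 min before inhibitors (typically 100/33.3/11.1/3.7 μM) were added. A340 curves fitted; kinh/Ki from irreversible model.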

The target of data set [3] is T3, Coagulation factor XIII A chain (Homo sapiens) (UniProt P00488).
T3 sequence (whole entry): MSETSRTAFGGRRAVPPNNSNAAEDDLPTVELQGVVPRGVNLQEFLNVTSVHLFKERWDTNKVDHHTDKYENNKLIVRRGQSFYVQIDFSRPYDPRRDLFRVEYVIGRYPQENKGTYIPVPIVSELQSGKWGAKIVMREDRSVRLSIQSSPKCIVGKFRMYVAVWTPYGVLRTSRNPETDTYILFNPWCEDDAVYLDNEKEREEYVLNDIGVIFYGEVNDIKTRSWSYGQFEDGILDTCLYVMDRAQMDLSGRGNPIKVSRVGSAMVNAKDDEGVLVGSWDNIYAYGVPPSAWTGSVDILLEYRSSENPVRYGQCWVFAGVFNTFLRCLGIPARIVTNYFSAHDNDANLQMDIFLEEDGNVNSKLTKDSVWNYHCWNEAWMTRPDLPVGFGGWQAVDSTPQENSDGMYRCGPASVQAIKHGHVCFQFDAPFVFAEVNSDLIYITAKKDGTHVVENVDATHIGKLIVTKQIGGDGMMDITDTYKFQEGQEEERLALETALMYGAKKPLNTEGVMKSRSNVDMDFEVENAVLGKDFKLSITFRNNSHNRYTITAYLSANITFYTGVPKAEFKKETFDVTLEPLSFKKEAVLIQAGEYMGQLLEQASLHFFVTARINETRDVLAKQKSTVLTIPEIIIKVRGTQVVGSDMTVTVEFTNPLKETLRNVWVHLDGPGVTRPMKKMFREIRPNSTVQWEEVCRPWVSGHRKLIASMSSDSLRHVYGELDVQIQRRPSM
Put plainly: Inhibition of human factor 13a using QEQVSPLSLLK peptide substrate assessed as Kinh/Ki ratio by GDH coupled assay.

A short description of data set [4]: Half life in CD-1 mouse at 50 mg/kg, po. The format is ADME, organism-based. On the set-up: dose 50 mg/kg, route oral. The following applies: in vivo. An outline of the steps:
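Male CD-1 mice (6−8 weeks, cohorts of five) fasted ~6 h, then gavaged (10 μL/g) with inhibitor mixtures at 50 mg/kg each compound. Vehicle: 25 mg/mL per compound in 1 M HCl/10% Tween-80/25% ethanol, diluted 5-fold into 0.94% methylcellulose in 250 mM trisodium citrate. Blood sampled at 5, 20 (saphenous) and 60 min (cardiac). Plasma quantified by LC-MS (ESI-QTOF) against standard curves.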

As a reminder, the half-life is the time in which the quantity being followed falls by half. In the case of `O=C(NC[C@@H]1CC(Br)=NO1)[C@@H]1CCCN1C(=O)OCc1cnc2ccccc2c1`, the results for the Ratio in data set [1], in data set [2] and in data set [3] were 16.9, < 1 and 8.3, respectively. Also, the half-life in data set [4] was determined as 15 min.
In the same order, the values of `O=C(N[C@@H]1C[C@@H](C(=O)NC[C@@H]2CC(Br)=NO2)N(C(=O)OCc2cnc3ccccc3c2)C1)c1cccnc1` are 108, < 1, 10.6 and 15 min.
On the same counts, the results for `O=C(NC[C@@H]1CC(Br)=NO1)[C@@H]1C[C@H](F)CN1C(=O)OCc1cnc2ccccc2c1` are 13.4, < 1, 7 and 15 min.
On the same counts, the results for `O=C(NC[C@@H]1CC(Br)=NO1)[C@@H]1C[C@@H](c2ccccc2)CN1C(=O)OCc1cnc2ccccc2c1` are 48.6, < 1, 25.4 and 15 min.
On to `O=C(NC[C@@H]1CC(Br)=NO1)[C@@H]1C[C@@H](c2ccc(O)cc2)CN1C(=O)OCc1cnc2ccccc2c1`, for which the Ratio in data set [1] was 91.1; in data set [2], < 1; in data set [3], 38.7. In data set [4], the half-life came out at 15 min.
On the same counts, the results for `O=C(N[C@@H]1C[C@@H](C(=O)NC[C@@H]2CC(Br)=NO2)N(C(=O)OCc2cnc3ccccc3c2)C1)c1ccc(O)cc1` are 56.4, < 1, 9.4 and 15 min.
`O=C(NC[C@@H]1CC(Br)=NO1)[C@@H]1C[C@@H](OCc2ccccc2)CN1C(=O)OCc1cnc2ccccc2c1`: the Ratio was 13.8 in data set [1], < 1 in data set [2] and 15.5 in data set [3]. This molecule came in with a half-life in data set [4] of 15 min.
In the same order, the values of `O=C(NC[C@@H]1CC(Br)=NO1)[C@@H]1C[C@@H](O)CN1C(=O)OCc1cnc2ccccc2c1` are 12.5, < 1, 11.1 and 15 min.
